LANA DNA inh – KSHV C-LANA DNA binding inhibition | 340,000 tested, 0.078% active | MBP-C-LANA/FAM-LBS DNA binding, fluorescence polarization | inhibition, % at 9 µM;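 active = highest replicate inhibition at or above 60% at 9 µM, even if other replicates fall short; inactive = all replicates below 60% inhibition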;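 also: 0% = neutral control wells and 100% = 4 µM acridine orange control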
CAL PDZ FP-1 – blocks peptide binding to human CAL PDZ domain; AID 504414; purified CAL PDZ, TMR-peptide fluorescence polarization, 1 h; 330,000 tested, 0.02% active; inhibition, % at 20 µM; Q9HD26;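 active = highest replicate inhibition of at least 40%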;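 also: plate controls were DMSO neutral control wells for no effect and unlabeled competitor peptide control wells for full effect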
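System: tagged CAL PDZ domain. Schedule: 1 h room-temperature incubation prior to read. Signal: fluorescence polarization (mP). Measure: percent inhibition from loss of millipolarization.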
APOBEC3A inh – blocks human APOBEC3A ssDNA deamination; recombinant A3A, FAM/TAMRA ssDNA deamination fluorescence; AID 493011; inhibition, % at 20 µM; 330,000 tested, 0.41% active; P31941;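 active = at least 40% inhibition at 20 µM here, with at most 30% in a related deaminase screen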;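 also: plate controls were A3A with DMSO for no effect and wells lacking A3A enzyme for full effect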
Target sequence (P31941 whole entry, looked up): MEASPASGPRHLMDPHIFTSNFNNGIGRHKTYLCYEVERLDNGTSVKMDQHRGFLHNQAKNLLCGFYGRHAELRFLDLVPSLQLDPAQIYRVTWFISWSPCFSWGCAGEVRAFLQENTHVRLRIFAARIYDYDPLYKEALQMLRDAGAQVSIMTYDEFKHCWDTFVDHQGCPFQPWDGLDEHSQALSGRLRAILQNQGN
APOBEC3G inh – APOBEC3G (human) deaminase inhibition | 330,000 tested, 0.28% active | inhibition, % at 20 µM | recombinant A3G, ssDNA deamination FAM/TAMRA fluorescence | AID 493012;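 active = inhibition of at least 40% at 20 µM, with no more than 30% in the related APOBEC3A deaminase screen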;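 also: plate controls were DMSO wells with A3G for no effect and wells lacking A3G enzyme for full effect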
Target sequence (Q9HC16 whole entry, looked up): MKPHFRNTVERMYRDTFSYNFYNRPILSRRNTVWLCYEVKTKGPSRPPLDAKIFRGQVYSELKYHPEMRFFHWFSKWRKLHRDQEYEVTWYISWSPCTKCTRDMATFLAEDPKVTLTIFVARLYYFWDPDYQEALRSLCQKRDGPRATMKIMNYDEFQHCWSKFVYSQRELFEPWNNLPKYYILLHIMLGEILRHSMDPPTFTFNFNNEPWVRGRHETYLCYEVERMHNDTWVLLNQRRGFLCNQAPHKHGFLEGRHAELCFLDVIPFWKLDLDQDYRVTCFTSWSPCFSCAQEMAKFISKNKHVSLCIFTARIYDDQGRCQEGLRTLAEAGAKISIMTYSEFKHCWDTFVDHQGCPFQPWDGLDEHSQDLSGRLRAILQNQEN
CAL PDZ FP-2 – inhibitors of human CAL PDZ peptide binding; Q9HD26; purified CAL PDZ, TMR-peptide fluorescence polarization, 1 h; inhibition, % at 24.9 µM; 300,000 tested, 0.92% active; AID 602252;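 active = mean inhibition of at least 30% with at least half of replicates also reaching 30%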;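 also: 0% = DMSO neutral control and 100% = excess unlabeled competitor peptide PRC23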
Keap1 Nrf2 FP – Keap1-Nrf2 (human) interaction inhibition; Q14145; Keap1 Kelch-Nrf2 peptide fluorescence polarization, 1536-well; inhibition, % at 9.4 µM; 340,000 tested, 0.15% active; in the data active = inhibition above about 12%;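 also: human Keap1 Kelch domain with fluorescein labeled Nrf2 9mer peptide probe; 0% = neutral control wells and 100% = peptide positive control; higher means more block of Keap1 binding to Nrf2 peptide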
Numbers without * were called inactive; . = no result shown; + = active, no number. Only some compounds are listed: those with a hit (about 1.7% of all), similar ones and a draw of the others.

SMILES	LANA DNA inh	CAL PDZ FP-1	APOBEC3A inh	APOBEC3G inh	CAL PDZ FP-2	Keap1 Nrf2 FP
O=C(NCCN1CCOCC1)C(=O)NCC1OCCN1S(=O)(=O)c1ccc(F)cc1 (centres undefined)	-1.0	2.9	-3.1	-6.9	83.0*	0.5
CC1C(=O)N2CCCc3cc(S(=O)(=O)N(C)c4ccccc4)cc1c32 (centres undefined)	1.2	-1.8	-3.8	-7.1	-6.7	-5.3
CC(OC(=O)Cc1n[nH]c(=O)c2ccccc12)C(=O)Nc1ccc(F)cc1Cl (centres undefined)	-1.0	1.1	0.7	-5.3	2.8	-5.1
O=c1ccc(-c2nc3ccccc3n2Cc2ccc(Cl)cc2)c[nH]1	-1.2	.	-0.2	-2.0	41.2*	-0.4
Cc1cc(C)nc(SCC(=O)NN=Cc2ccc(C)o2)n1	0.1	-0.8	-1.4	39.1	-4.2	-0.5
COc1ccccc1NC(=O)/C(=C\c1cccnc1)NC(=O)c1ccc(C)cc1	0.0	-1.2	2.1	-2.8	42.0*	4.3
COC(=O)[C@@H](NC(=O)c1ccccc1OC1CCN(S(C)(=O)=O)CC1)C(C)C	-0.6	1.5	-0.2	-7.2	.	-2.3
Cc1cc(C)n(CC(=O)Nc2ccc3c(c2)OCO3)c(=O)c1C#N	1.0	-1.1	2.4	-2.0	.	-4.8
Cc1nnc(NC(=O)c2c(-c3ccccc3)noc2C)s1	-4.4	.	5.5	2.3	-1.5	-2.4
COc1ccc(N2CCN(C(=O)COc3ccc(S(=O)(=O)N4CCOCC4)cc3C)CC2)cc1	1.2	-0.7	-1.5	-3.4	.	1.3
CCc1ccc(N2CC(C(=O)OCC(=O)N(CC)c3c(N)n(Cc4ccccc4)c(=O)[nH]c3=O)CC2=O)cc1 (centres undefined)	.	0.3	.	.	.	187.5*
CCc1ccc(CN(C)C(=O)C2CCC(=O)N(CCc3ccc(OC)cc3)C2)nc1 (centres undefined)	-0.2	-2.0	-4.2	-8.5	-1.5	-1.1
CC(=O)Nc1cc(Br)ccc1O	-0.4	-0.4	-2.5	-13.3	.	5.0
O=C(Nc1cc(Cl)ccc1N1CCOCC1)c1cccnc1Cl	5.8	-0.7	-2.5	-2.4	64.3*	3.3
NS(=O)(=O)c1ccc(NC(=O)c2cccc(Cl)c2)cc1	2.2	-1.0	4.4	-4.2	39.3*	-6.8
CCOc1ccc2nc(N(CCN(CC)CC)C(=O)/C=C/c3cccs3)sc2c1	1.8	-1.2	-2.0	-3.1	31.0*	-6.8
COc1ccc(CC(=O)N/N=C(\C)CC(=O)Nc2ccc3c(c2)OCCO3)cc1OC	0.0	-3.4	-3.6	-7.1	44.1*	-0.5
COc1ccc(NC(=O)c2ccc(Oc3ncccn3)cc2)cc1	-1.0	-1.8	2.5	-2.6	-4.0	-4.1
COc1ccccc1N1CCN(S(=O)(=O)c2ccc3c(c2)NC(=O)C(C)S3)CC1 (centres undefined)	0.8	-0.5	-3.5	-9.0	113.7*	3.3
O=C(Cc1ccc([N+](=O)[O-])cc1)NCc1ccccn1	-0.2	-0.6	0.6	-3.6	75.8*	0.4
NC(=NCCc1c[nH]c2ccccc12)NC(=O)c1ccc(Cl)cc1	81.1*	0.3	2.7	0.7	-1.9	2.8
O=C(Nc1ccccc1Cl)c1ccc2ccccc2c1	-3.7	0.0	-4.9	-2.7	0.0	-4.5
CC(=O)c1ccc(S(=O)(=O)NCCC(=O)NC2CCN(Cc3ccccc3)CC2)cc1	.	-1.3	-4.5	-5.9	3.7	-3.5
O=C(CCC1CCN(C(=O)c2ccccc2Cl)CC1)NCc1ccc(F)cc1	-1.0	-0.2	-1.6	-7.3	.	-1.0
COc1cc(C(=O)NCc2nnc(SCC(=O)NC3CCCCC3)o2)cc(OC)c1OC	0.8	-0.8	-2.1	-3.3	-4.2	1.2
SMILES	LANA DNA inh	CAL PDZ FP-1	APOBEC3A inh	APOBEC3G inh	CAL PDZ FP-2	Keap1 Nrf2 FP
O=C(N/N=C/c1c[nH]c2ccccc12)c1ccccc1	-0.6	-0.2	1.7	-6.7	37.5*	0.2
O=C(c1ccco1)N1CCN(Cc2cc(=O)oc3cc(O)ccc23)CC1	-0.1	-0.7	7.1	4.9	48.2*	-0.2
CCOC(=O)c1ccccc1NC(=O)CSc1ccc(-c2ccccn2)nn1	-1.5	-1.9	-4.4	-10.9	50.7*	-3.7
O=C1C2C3CCC(C3)C2C(=O)N1c1ccc2ccccc2c1 (centres undefined)	1.5	-1.3	-1.9	-7.1	61.8*	-5.1
COc1ccc(CC(=O)NCC2CCCN(Cc3ccc(OC(F)(F)F)cc3)C2)cc1 (centres undefined)	-2.0	-4.0	5.1	10.1	63.4*	-4.4
Cc1ccc(N2CC(c3nc4ccccc4n3C)CC2=O)cc1 (centres undefined)	0.5	-2.0	1.7	4.1	30.5*	-1.4
CCN(C(=O)CN1C(=O)/C(=C/c2ccccc2F)SC1=S)C1CCS(=O)(=O)C1 (centres undefined)	-0.9	0.1	-2.6	-4.6	75.3*	2.1
COC(=O)Cc1ccc(NC(=S)Nc2cccc(C)n2)cc1	-2.1	-1.5	0.1	-6.4	53.2*	-5.9
COc1ccccc1CNC(=O)[C@@H]1CCCN1S(=O)(=O)c1ccc(C)cc1	-1.0	18.8	-3.8	2.9	4.9	5.2
O=C(c1ccc(N2CCCC2=O)cc1)N1CCN(c2ccccc2F)CC1	0.7	-1.4	-5.1	-2.9	56.3*	-0.6
CC(Sc1ccc(Br)cc1)C(N)=O (centres undefined)	0.6	0.4	101.7*	-0.3	-4.4	3.0
Cc1cc(NC(=O)CSc2nnc(-c3ccc([N+](=O)[O-])cc3)o2)no1	0.0	-1.2	4.5	2.7	-2.8	-4.0
CN(Cc1ccccc1C#N)S(=O)(=O)c1cccs1	-0.3	-0.4	3.3	-2.5	.	-4.3
COc1cccc(/C=N/Nc2ccccc2C(=O)O)c1O	0.2	0.2	-0.2	-6.9	80.8*	-4.9
O=C(Cn1c(=O)oc2cc(S(=O)(=O)N3CCCC3)ccc21)Nc1ccccc1Br	2.3	-1.3	-2.8	-6.4	60.6*	-3.9
COc1cccc(NC(=O)CCCn2nc(C)c3c(C)n(-c4ccccc4)nc3c2=O)c1	-0.8	-0.9	-3.7	-3.7	4.3	0.7
CC1CCc2cc(F)ccc2N1C(=O)c1cccs1 (centres undefined)	1.0	-1.1	-1.2	-2.9	31.6*	0.8
COc1ccccc1OCc1nc2ccccc2[nH]1	0.3	-1.7	-1.4	-6.7	-6.0	-2.3
CC1C(=O)N2CCCc3cc(S(=O)(=O)N4CCN(c5cccc(Cl)c5)CC4)cc1c32 (centres undefined)	0.9	-2.0	5.3	3.8	-4.0	1.5
Cc1c(C(=O)N2CCOCC2)c(S(=O)(=O)Nc2cccc(C#N)c2)c(C)n1C	0.3	-0.2	-2.8	-5.4	68.0*	-3.9
CCc1nc2ccccc2n1CC(O)COCC1CC=CCC1 (centres undefined)	-0.2	-0.2	1.6	9.5	43.0*	-3.5
COc1ccc(-c2nc(N)n(C(=O)c3ccco3)n2)cc1	0.9	.	-1.4	2.9	77.2*	-2.9
Cc1ccc(S(=O)(=O)N2CCN(C(=O)COC(=O)/C=C/c3ccc([N+](=O)[O-])cc3)CC2)c(C)c1	-0.1	-0.5	-4.9	-10.1	-6.3	-3.6
